Reference: article PMC2822702 (Biochimica et biophysica acta, 2009)

T1: wt Bid (Mus musculus, UniProt P70444)
T1 sequence (P70444 1-195): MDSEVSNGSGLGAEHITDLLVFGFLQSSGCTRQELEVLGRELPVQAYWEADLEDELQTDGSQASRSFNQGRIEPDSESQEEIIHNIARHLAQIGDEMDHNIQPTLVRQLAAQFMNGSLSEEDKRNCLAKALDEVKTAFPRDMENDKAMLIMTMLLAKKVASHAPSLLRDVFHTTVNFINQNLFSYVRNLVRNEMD

T2: Bid K157E (Mus musculus, UniProt P70444, K157E)
T2 sequence (P70444 1-195 K157E): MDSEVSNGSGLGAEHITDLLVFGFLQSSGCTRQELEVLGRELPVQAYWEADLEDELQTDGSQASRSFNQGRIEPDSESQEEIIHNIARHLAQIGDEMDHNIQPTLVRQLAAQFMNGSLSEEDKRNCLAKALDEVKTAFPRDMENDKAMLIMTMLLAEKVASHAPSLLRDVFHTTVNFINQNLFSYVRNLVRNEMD

T3: Bid R187E (Mus musculus, UniProt P70444, R187E)
T3 sequence (P70444 1-195 R187E): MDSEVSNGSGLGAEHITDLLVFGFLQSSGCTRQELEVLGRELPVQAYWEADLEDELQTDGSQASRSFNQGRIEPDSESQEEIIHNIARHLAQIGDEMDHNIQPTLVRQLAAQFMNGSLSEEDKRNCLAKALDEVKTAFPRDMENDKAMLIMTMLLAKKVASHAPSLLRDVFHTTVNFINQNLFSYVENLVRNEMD


Assays:
wt Bid = molecular target: T1, wt Bid; test: ADIFAB fluorescence quenching; format: binding; conditions: recombinant mouse wt Bid, ADIFAB 0.2 μM, room temperature
Summary of the method: (§1)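 Recombinant N-terminal His6-tagged mouse Bid was expressed in E. coli BL21(DE3)pLysS and purified on a chelating affinity column. ADIFAB at 0.2 μM in 10 mM Tris pH 8.0, 0.15 M NaCl, 1 mM EGTA was run alone or with Bid at 22–24 °C. Lipid ligand was titrated with excitation at 390 nm and emission read at 410–610 nm. Kd was taken from Stern–Volmer (F0/F) slopes.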

Bid K157E = molecular target: T2, Bid K157E; test: ADIFAB fluorescence quenching; format: binding; conditions: recombinant mouse Bid K157E mutant, ADIFAB 0.2 μM, room temperature
Summary of the method: as §1

Bid R187E = molecular target: T3, Bid R187E; test: ADIFAB fluorescence quenching; format: binding; conditions: recombinant mouse Bid R187E mutant, ADIFAB 0.2 μM, room temperature
Summary of the method: as §1

mouse liver mitochondria = test: Cell-free assay of cytochrome c release from isolated mitochondria; format: biochemical; conditions: for release of cytochrome c: 200 nM full-length recombinant Bid protein, no exogenous lysolipids, 15 min
Summary of the method: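 They were incubated 15 min at 22 °C with 200 nM recombinant full-length mouse Bid plus 2 μM LPC-C16 added from ethanol, then pelleted. Supernatant cytochrome c was immunoblotted and quantified by densitometry (n=3, t-test), with controls of 500 μM LPC-C16 and no Bid.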

[1] = system: FSK7 mouse mammary epithelial cells; test: Anoikis of mammary epithelial cells expressing YFP-tagged Bid; format: cell-based; conditions: FL Bid YFP over-expressed, 5 h detached
Summary of the method: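 FSK7 cells were grown in DMEM/F-12 with 5 ng/ml EGF, 5 μg/ml insulin and 2% FCS at 37 °C, 5% CO₂. They were lipofected with C-terminal YFP-tagged full-length Bid or YFP alone. At 18 h post-transfection cells were detached onto polyHEMA for 5 h, cytospun, PFA-fixed and Hoechst-stained. Apoptosis was scored by nuclear morphology as mean ± SEM.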

Molecule	Kd (wt Bid) [nM]	Kd (Bid K157E) [nM]	Kd (Bid R187E) [nM]	release of cytochrome c (mouse liver mitochondria)	other results
CCCCCCCCCCCCCCCC(=O)OC[C@@H](O)COP(=O)([O-])OCC[N+](C)(C)C [LPC-C16, 1-palmitoyl-LPC]	~4000	~4000	5500	–	enhancement of cytochrome c release (mouse liver mitochondria; 2 μM LPC-C16 with 200 nM K157E FL Bid): much stronger enhancement; increase in capacity of releasing cytochrome c (mouse liver mitochondria; 2 μM LPC-C16 with 200 nM R187E FL Bid): ~2 fold; increase in capacity of releasing cytochrome c (mouse liver mitochondria; 2 μM LPC-C16 with 200 nM wt FL Bid): ~2 fold
monolysocardiolipin [MCL]	1300	1800	~1400	–	–
CCCCCCCC/C=C\CCCCCCCC(=O)OC[C@@H](O)COP(=O)(O)OCC(O)CO (stereo partly drawn) [LPG-C18, 1-oleyl-LPG]	80	200	100	–	–
wt Bid: recombinant full-length wild type mouse Bid with N-terminal six-histidine tag (protein, UniProt P70444 1-195, looked up, full-length N-terminal His6 tag) MDSEVSNGSGLGAEHITDLLVFGFLQSSGCTRQELEVLGRELPVQAYWEADLEDELQTDGSQASRSFNQGRIEPDSESQEEIIHNIARHLAQIGDEMDHNIQPTLVRQLAAQFMNGSLSEEDKRNCLAKALDEVKTAFPRDMENDKAMLIMTMLLAKKVASHAPSLLRDVFHTTVNFINQNLFSYVRNLVRNEMD	–	–	–	some release of cytochrome c	–
R187E Bid: recombinant mouse Bid, arginine 187 replaced by glutamic acid (protein, UniProt P70444 1-195, looked up, variant R187E) BH3-interacting domain death …: MDSEVSNGSGLGAEHITDLLVFGFLQSSGCTRQELEVLGRELPVQAYWEADLEDELQTDGSQASRSFNQGRIEPDSESQEEIIHNIARHLAQIGDEMDHNIQPTLVRQLAAQFMNGSLSEEDKRNCLAKALDEVKTAFPRDMENDKAMLIMTMLLAKKVASHAPSLLRDVFHTTVNFINQNLFSYVENLVRNEMD	–	–	–	some release of cytochrome c	–
K157E Bid YFP: C-terminal YFP-tagged full-length mouse Bid K157E expressed by transfection (protein, UniProt P70444 1-195, looked up, variant K157E, full-length C-terminal YFP fusion) MDSEVSNGSGLGAEHITDLLVFGFLQSSGCTRQELEVLGRELPVQAYWEADLEDELQTDGSQASRSFNQGRIEPDSESQEEIIHNIARHLAQIGDEMDHNIQPTLVRQLAAQFMNGSLSEEDKRNCLAKALDEVKTAFPRDMENDKAMLIMTMLLAEKVASHAPSLLRDVFHTTVNFINQNLFSYVRNLVRNEMD	–	–	–	–	sensitisation to anoikis compared with wt Bid [1]: no difference
K157E Bid: recombinant mouse Bid, lysine 157 replaced by glutamic acid (protein, UniProt P70444 1-195, looked up, variant K157E) BH3-interacting domain death …: MDSEVSNGSGLGAEHITDLLVFGFLQSSGCTRQELEVLGRELPVQAYWEADLEDELQTDGSQASRSFNQGRIEPDSESQEEIIHNIARHLAQIGDEMDHNIQPTLVRQLAAQFMNGSLSEEDKRNCLAKALDEVKTAFPRDMENDKAMLIMTMLLAEKVASHAPSLLRDVFHTTVNFINQNLFSYVRNLVRNEMD	–	–	–	did not release cytochrome c	–
wt Bid YFP: C-terminal YFP-tagged full-length wild type mouse Bid expressed by transfection (protein, UniProt P70444 1-195, looked up, full-length C-terminal YFP tag) MDSEVSNGSGLGAEHITDLLVFGFLQSSGCTRQELEVLGRELPVQAYWEADLEDELQTDGSQASRSFNQGRIEPDSESQEEIIHNIARHLAQIGDEMDHNIQPTLVRQLAAQFMNGSLSEEDKRNCLAKALDEVKTAFPRDMENDKAMLIMTMLLAKKVASHAPSLLRDVFHTTVNFINQNLFSYVRNLVRNEMD	–	–	–	–	apoptosis (cell death) after detachment ([1]; nuclear morphology): around 85%
R187E Bid YFP: C-terminal YFP-tagged full-length mouse Bid R187E expressed by transfection (protein, UniProt P70444 1-195, looked up, variant R187E, full-length C-terminal YFP tag) MDSEVSNGSGLGAEHITDLLVFGFLQSSGCTRQELEVLGRELPVQAYWEADLEDELQTDGSQASRSFNQGRIEPDSESQEEIIHNIARHLAQIGDEMDHNIQPTLVRQLAAQFMNGSLSEEDKRNCLAKALDEVKTAFPRDMENDKAMLIMTMLLAKKVASHAPSLLRDVFHTTVNFINQNLFSYVENLVRNEMD	–	–	–	–	sensitisation to anoikis compared with wt Bid [1]: no difference
